Source: ChEMBL document CHEMBL4138281, “Anti-Staphylococcal Calopins from Fruiting Bodies of Caloboletus radicans” (2018)
Values after ≈ are worked out from the molar mass of the structure shown. Active and inactive are the calls of the source. The calls are words filed in the database; no cut-off is given here.

What was measured:
Staphylococcus aureus [1] = test: Antimicrobial activity against […] Staphylococcus aureus ATCC 25923 after 18 hrs by MTT based broth dilution assay; assay type: functional; details: ATCC 25923, 18 h
Method in brief: (§1)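 Strains grown 24 h at 37 °C on nutrient agar. Inoculum of 5 × 10^5 CFU set in 0.9% saline against a 0.5 McFarland standard. Compounds serially diluted 0.5–256 μg/mL in Mueller–Hinton broth, inoculated and incubated 18 h at 37 °C; DMSO control; norfloxacin positive control. MTT (5 mg/mL methanolic) added for 20 min; MIC is the lowest concentration with no growth (no yellow-to-blue change); at least three independent determinations.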

Pyricularia oryzae = test: Antimicrobial activity against Magnaporthe oryzae Triticum pathotype at 40 ug/disk after 5 days by disc diffusion method; assay type: functional, organism-based
Method in brief: (§2)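 Fungi pre-grown on 10% V8 agar at 25 °C in the dark. A 4 mm mycelial agar block was centred on a 9 cm PDA plate. Paper disks (8 mm) carried 40 μL of a 1000 μg/mL acetone stock, dried, and were set 4 mm from the block. Plates incubated 5 days at 25 °C in the dark; inhibition zone measured in mm; triplicate.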

Enterococcus faecalis [2] = test: Antimicrobial activity against Enterococcus faecalis FF11 at 40 ug/disk after 2 days by disc diffusion method; assay type: functional, organism-based
Method in brief: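 Bacterial suspension (1 × 10^5 CFU/mL) spread on Mueller–Hinton agar. Paper disks (8 mm) carried 40 μL of a 1000 μg/mL acetone solution, dried, and were placed on the plate. Incubated 2 days at 37 °C; halo diameter measured; mean ± standard error of three replications; azithromycin positive control.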

HepG2 = test: Cytotoxicity against human HepG2 cells at 100 uM after 72 hrs by SRB assay; assay type: functional, cell-based
Method in brief: (§3)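 SRB assay. Cells kept in DMEM with 10% FBS and 1% penicillin–streptomycin at 37 °C, 5% CO2. Seeded at 5 × 10^4 cells/mL, adapted overnight, then exposed to compounds for 72 h. Cells fixed with 10% TCA (30 min, 4 °C), stained with SRB for 30 min, washed with 1% acetic acid, OD read at 540 nm. Paclitaxel positive control; 0.05% DMSO negative control; triplicate.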

[3] = tested on: Colletotrichum gloeosporioides; test: Antimicrobial activity against Colletotrichum gloeosporioides at 40 ug/disk after 5 days by disc diffusion method; assay type: functional, organism-based; method in brief: as §2
Staphylococcus aureus [4] = test: Antimicrobial activity against […] Staphylococcus aureus SA1199B after 18 hrs by MTT based broth dilution assay; assay type: functional; method in brief: as §1
PC-3 = test: Cytotoxicity against human PC3 cells at 100 uM after 72 hrs by SRB assay; assay type: functional, cell-based; method in brief: as §3
Staphylococcus aureus [5] = test: Antimicrobial activity against methicillin-resistant Staphylococcus aureus EMRSA-15 after 18 hrs by MTT based broth dilution assay; assay type: functional; details: EMRSA-15, 18 h; method in brief: as §1
Staphylococcus aureus [6] = test: Antimicrobial activity against tetracycline/methicillin-resistant Staphylococcus aureus XU212 after 18 hrs by MTT based broth dilution assay; assay type: functional; details: XU212, 18 h; method in brief: as §1
Enterococcus faecalis [7] = test: Antimicrobial activity against Enterococcus faecalis F1B1 assessed as zone of inhibition at 40 ug/disk after 2 days by disc diffusion method; assay type: functional; details: F1B1, 48 h, read-out: DIZ
Method in brief: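 Disk diffusion on Mueller-Hinton agar spread with bacterial suspension (1 × 10^5 CFU/mL). 40 μL of a 1000 μg/mL acetone solution loaded on an 8 mm paper disk and dried before placement. Incubated 2 days at 37 °C, then diameter of the bacteria-free halo measured. Mean ± standard error of three replicates; azithromycin positive control.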

Compound | MIC (Staphylococcus aureus [1]) | Activity (Pyricularia oryzae) | Activity (Enterococcus faecalis [2]) | Activity (HepG2) | Activity [3] | MIC (Staphylococcus aureus [4]) | Activity (PC-3) | MIC (Staphylococcus aureus [5]) | MIC (Staphylococcus aureus [6]) | zone of inhibition at 40 µg/disc (Enterococcus faecalis [7])
CC1=CC[C@]2([C@H]3[C@H](C)COC(=O)[C@H]3O[C@@]2(C)O)[C@@H](O)[C@H]1O | 32 µg/mL (≈ 107 µM) | inactive | inactive | inactive | inactive | 64 µg/mL (≈ 215 µM) | inactive | 64 µg/mL (≈ 215 µM) | – | –
C[C@@H]1COC(=O)[C@H]2O[C@@](C)(O)[C@@]3(CC=C(CO)C(=O)[C@H]3O)[C@@H]12 | 64 µg/mL (≈ 205 µM) | inactive | inactive | inactive | inactive | 128 µg/mL (≈ 410 µM) | inactive | 128 µg/mL (≈ 410 µM) | 64 µg/mL (≈ 205 µM) | –
CC(=O)O[C@@H]1[C@@H](O)C(C)=CC[C@]12[C@H]1[C@H](C)COC(=O)[C@H]1O[C@@]2(C)O | 16 µg/mL (≈ 47 µM) | inactive | inactive | inactive | inactive | 16 µg/mL (≈ 47 µM) | inactive | 32 µg/mL (≈ 94 µM) | 32 µg/mL (≈ 94 µM) | –
COCC1=CC[C@]2([C@H]3[C@H](C)COC(=O)[C@H]3O[C@@]2(C)O)[C@H](O)C1=O | 64 µg/mL (≈ 196 µM) | inactive | inactive | inactive | inactive | 64 µg/mL (≈ 196 µM) | inactive | 128 µg/mL (≈ 392 µM) | 128 µg/mL (≈ 392 µM) | –
Cc1ccc([C@H]2[C@H](C)COC(=O)[C@H]2O)c(O)c1O | 64 µg/mL (≈ 254 µM) | inactive | inactive | inactive | inactive | 128 µg/mL (≈ 507 µM) | inactive | 128 µg/mL (≈ 507 µM) | 128 µg/mL (≈ 507 µM) | 5.6 mm
CC(=O)O[C@@H]1C(=O)OC[C@@H](C)[C@@H]1c1ccc(C)c(O)c1O | – | inactive | inactive | inactive | inactive | 128 µg/mL (≈ 435 µM) | inactive | 64 µg/mL (≈ 217 µM) | 64 µg/mL (≈ 217 µM) | 9.5 mm
CC1=CC[C@]2([C@H]3[C@H](C)COC(=O)[C@H]3O[C@@]2(C)O)[C@H](O)C1=O | 32 µg/mL (≈ 108 µM) | inactive | inactive | inactive | inactive | 64 µg/mL (≈ 216 µM) | inactive | 64 µg/mL (≈ 216 µM) | – | 7.1 mm
CCn1cc(C(=O)O)c(=O)c2cc(F)c(N3CCNCC3)cc21 [NORFLOXACIN] | 32 µg/mL (≈ 100 µM) | – | – | – | – | 64 µg/mL (≈ 200 µM) | – | 32 µg/mL (≈ 100 µM) | 32 µg/mL (≈ 100 µM) | –
CC(=O)O[C@@H]1[C@@H](OC(C)=O)C(C)=CC[C@]12[C@H]1[C@H](C)COC(=O)[C@H]1O[C@@]2(C)O | – | inactive | inactive | inactive | inactive | 64 µg/mL (≈ 167 µM) | inactive | – | 64 µg/mL (≈ 167 µM) | 5.5 mm
COCC1=CC[C@]2([C@H]3[C@H](C)COC(=O)[C@H]3O[C@@]2(C)OC)[C@H](O)C1=O | 128 µg/mL (≈ 376 µM) | inactive | inactive | inactive | inactive | 256 µg/mL (≈ 752 µM) | inactive | 256 µg/mL (≈ 752 µM) | 128 µg/mL (≈ 376 µM) | 5.5 mm
CC1C(=O)[C@@H](O)[C@@]23C[C@H]1O[C@]2(O)O[C@@H]1C(=O)OC[C@@H](C)[C@@H]13 (some centres undefined) | 64 µg/mL (≈ 215 µM) | inactive | inactive | inactive | inactive | 128 µg/mL (≈ 429 µM) | inactive | 64 µg/mL (≈ 215 µM) | 64 µg/mL (≈ 215 µM) | –
